Measurements pooled from the literature.
Target: Calcium/calmodulin-dependent protein kinase type 1 (CAMK1, Homo sapiens, UniProt Q14012)

| Compound | read-out | technique | tested at | remaining binding [%] |
| --- | --- | --- | --- | --- |
| c1cnn2ncc(-c3ccnc(N4CCC45COC5)n3)c2c1 | binding |  | 1 µM | 80 |
| c1cncc(-c2cccc(Nc3nccc(NC4CCCCC4)n3)c2)c1 | binding | competition with immobilised ligand | 10 µM | 53 |
| O=C(c1ccc(Nc2ncc(Cl)c(-c3cc4ccccc4s3)n2)cc1)N1CCC(N2CCCC2)CC1 | binding | competition with immobilised ligand | 1 µM | 58 |
| O=C(NC[C@@H]1[C@H]2CN(C(=O)OCc3cc(C(F)(F)F)cc(C(F)(F)F)c3)C[C@@H]12)c1ccc2[nH]nnc2c1 | cell-free assay | competition with immobilised ligand | 1 µM | 77 |
| N[C@@H]1CCN(c2nccc(-c3cnn4ncccc34)n2)C1 | binding |  | 1 µM | 100 |
| Nc1ncc2c(n1)-c1c([nH]c3ccc(C#CC4CC4)cc13)CCCC2 | binding | competition with immobilised ligand | 1 µM | 100 |
| C[C@@H](c1cccc(C#N)c1)n1cc(Cl)cc(C(N)=O)c1=N | cell-free assay | competition with immobilised ligand | 1 µM | 100 |
| O=C(c1ccc(Nc2nccc(-c3cc4ccccc4s3)n2)cc1)N1CCC(N2CCCC2)CC1 | binding | competition with immobilised ligand | 1 µM | 71 |
| COc1cnc(Nc2cccc(S(N)(=O)=O)c2)nc1N1CCN(c2ccccc2)CC1 | binding | competition with immobilised ligand | 1 µM | 100 |
| CC1CCCN1c1nccc(-c2cnn3ncccc23)n1 (stereo not drawn) | binding |  | 1 µM | 98 |
| O=C(NCCCN1CCOCC1)c1ccc(Nc2ncc(Cl)c(-c3ccc(Cl)s3)n2)cc1 | binding | competition with immobilised ligand | 1 µM | 78 |
| C[C@H](c1ccc(F)cc1)N(Cc1cccc(C(=O)O)c1)C(=O)c1cnc2ccccc2c1 | cell-free assay | competition with immobilised ligand | 1 µM | 100 |
| CN(C)c1nccc(-c2cnc3ncccn23)n1 | binding |  | 1 µM | 68 |
| O=C(NCC1CCOCC1)c1n[nH]cc1NC(=O)c1c(F)cccc1F | binding | competition with immobilised ligand | 1 µM | 88 |
| CO[C@H]1CC[C@H](CNc2ccc(S(=O)(=O)NC(=O)c3ccc(N4CCN(CC5=C(c6ccc(Cl)cc6)CC(C)(C)CC5)CC4)cc3Oc3cnc4[nH]ccc4c3)cc2[N+](=O)[O-])CC1 | cell-free assay | competition with immobilised ligand | 1 µM | 88 |
| COc1cnc(Nc2cccc(S(N)(=O)=O)c2)nc1N1CCN(c2ccccc2)C(=O)C1 | binding | competition with immobilised ligand | 1 µM | 100 |
| C[C@@H](c1ccc(-n2cnc3c(N)ncnc32)cc1)N1CCc2nn(C)c(Cc3ccccc3)c2C1=O | binding | competition with immobilised ligand | 0.1 µM | 89 |
| CC1=C(C#N)C(c2ccc3c(c2)c(NC(=O)c2ccccc2C)nn3C)C(C#N)=C(C)N1 | cell-free assay | competition with immobilised ligand | 1 µM | 98 |
| C[C@@H]1CCN(c2nccc(-c3cnn4ncccc34)n2)C1 | binding |  | 1 µM | 87 |
| O=C1NC(c2ccccn2)Sc2ccccc21 (stereo not drawn) | cell-free assay | competition with immobilised ligand | 1 µM | 91 |
| CN(C)c1nccc(-c2cnn3ncccc23)n1 | binding |  | 1 µM | 100 |
